Experimental data taken from ChEMBL document CHEMBL1152759, “Design, synthesis, and biological evaluation of novel quinoline derivatives as HIV-1 Tat-TAR interaction inhibitors” (Bioorg Med Chem, 2009).

Experiments:
[1] = tested on: Simian immunodeficiency virus; assay: Antiviral activity against SIV in human CEM cells assessed as protection against virus-induced cytopathogenicity; format: functional, organism-based; settings: CCRF-CEM
How it was run: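 SIV syncytium assay: CEM174 cells at 2 × 10^5 cells/ml infected with 100 TCID50 SIV per well, given dilutions of compound; 5 days at 37 °C, 5% CO2, humidified air. Giant (syncytium) cell formation scored microscopically. EC50 = concentration protecting cells from SIV cytopathogenicity by 50%.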

[2] = Selectivity index, ratio of TC50 for human CEM cells to EC50 for SIV in human CEM cells
[3] = Cytotoxicity against human CEM cells; format: cell-based; settings: CEM (CCRF-CEM) cells, read-out: TC50 (the source's name)
How it was run: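 Uninfected CEM cells exposed to compound dilutions; TC50 is the concentration giving 50% inhibition of cell proliferation.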

Nucleic Acid = assay: Inhibition of HIV1 Tat-TAR RNA interaction-mediated transactivation in human 293T cells assessed as CAT gene expression at 30 uM after 24 hrs by ELISA; values are per cent of control; settings: Human immunodeficiency virus 1

Row | Compound | EC50 [1] | Ratio [2] | CC50 [3] | level, % of control (Nucleic Acid)
1 | COC(=O)[C@H](CO)NC(=O)c1cnc2cc(Cl)ccc2c1Cl | 8.2 µM | >12 | > 100 µM | 
2 | O=C(NCCO)c1cn(Cc2ccc(F)cc2)c2ccccc2c1=O | 6.9 µM | >14 | > 100 µM | 
3 | COC(=O)C[C@H](NC(=O)c1cnc2ccccc2c1Cl)C(=O)OC |  |  |  | 58.7%
4 | COC(=O)[C@H](CO)NC(=O)c1cnc2ccc(Cl)cc2c1Cl | 12 µM | >8.3 | > 100 µM | 
5 | COC(=O)[C@@H](NC(=O)c1cnc2cc(C)ccc2c1Cl)[C@@H](C)O | 13 µM | >14 | > 100 µM | 92.7%
6 | COC(=O)[C@H](CC(C)C)NC(=O)c1cnc2ccccc2c1Cl | 9.4 µM | 5.2 | 49.1 µM | 
7 | COC(=O)[C@H](CO)NC(=O)c1cnc2ccc(C)cc2c1Cl | 11.6 µM | >8.6 | > 100 µM | 
8 | O=C(NCCO)c1cn(Cc2ccccc2)c2ccccc2c1=O | 6 µM | >16 | > 100 µM | 63.9%
9 | COC(=O)[C@H](Cc1ccccc1)NC(=O)c1cnc2ccccc2c1Cl | 7.9 µM | >13 | > 100 µM | 
10 | COC(=O)[C@H](CO)NC(=O)c1cnc2c(F)cc(F)cc2c1Cl | 8.8 µM | >11 | > 100 µM | 
11 | COC(=O)[C@H](Cc1c[nH]c2ccccc12)NC(=O)c1cnc2ccccc2c1Cl | 10 µM | >19 | > 100 µM | 
12 | CC(C)C[C@@H](CO)NC(=O)c1cnc2ccccc2c1Cl | 7.9 µM | >12 | > 100 µM | 71.9%
13 | Cn1cc(C(=O)NCCO)c(=O)c2ccccc21 | 8.7 µM | >11 | > 100 µM | 44.2%

Continued by falling EC50 [1], values first:

Row | EC50 [1] | Compound | Ratio [2] | CC50 [3] | level, % of control (Nucleic Acid)
14 | 7.3 µM | O=C(NCCO)c1cn(CCO)c2ccccc2c1=O | >13 | > 100 µM | 
15 | 7 µM | C[C@@H](CO)NC(=O)c1cnc2ccccc2c1Cl | >14 | > 100 µM | 
16 | 7 µM | COC(=O)[C@@H](NC(=O)c1cnc2ccccc2c1Cl)[C@@H](C)O | >14 | > 100 µM | 82.4%
17 | 6.7 µM | COC(=O)[C@H](CO)NC(=O)c1cnc2c(Cl)cccc2c1Cl | >15 | > 100 µM | 
18 | 6.6 µM | O=C(NCCCO)c1cnc2ccccc2c1Cl | >15 | > 100 µM | 
19 | 5.8 µM | COC(=O)[C@H](CO)NC(=O)c1cnc2ccc(F)cc2c1Cl | >17 | > 100 µM | 
20 | 5.7 µM | COC(=O)[C@H](C)NC(=O)c1cnc2ccccc2c1Cl | 14 | 81.3 µM | 
21 | 5.6 µM | COC(=O)[C@@H](NC(=O)c1cnc2ccccc2c1Cl)C(C)C | 3.1 | 17.6 µM | 
22 | 5.4 µM | COC(=O)CNC(=O)c1cnc2ccccc2c1Cl | >18 | > 100 µM | 79%
23 | 5.1 µM | O=C(NCCO)c1c[nH]c2ccc(Cl)cc2c1=O | >19 | > 100 µM | 
24 | 4.9 µM | O=C(NCCO)c1c[nH]c2ccc(Oc3ccccc3)cc2c1=O | >20 | > 100 µM | 
25 | 4.7 µM | CCOC(=O)[C@H](CO)NC(=O)c1cnc2ccccc2c1Cl | >21 | > 100 µM | 
26 | 4.7 µM | COC(=O)[C@H](CO)NC(=O)c1cnc2cc(C)ccc2c1Cl | 13 | 59.6 µM | 53.3%
27 | 4 µM | O=C(N[C@H](CO)Cc1ccccc1)c1cnc2ccccc2c1Cl | >25 | > 100 µM | 
28 | 3.7 µM | O=C(NCCO)c1c[nH]c2ccccc2c1=O | >27 | > 100 µM | 
29 | 2.9 µM | COC(=O)[C@H](CSC)NC(=O)c1cnc2ccccc2c1Cl | 22 | 68.4 µM | 
30 | 2.8 µM | COC(=O)[C@H](CO)NC(=O)c1cnc2c(C)cccc2c1Cl | >36 | > 100 µM | 
31 | 2.7 µM | O=C(NCCO)c1cnc2ccccc2c1Cl | >37 | > 100 µM | 
32 | 1.3 µM | CC[C@H](C)[C@H](NC(=O)c1cnc2ccccc2c1Cl)C(=O)OC | 17 | 23.3 µM | 
33 | 1.1 µM | COC(=O)[C@H](CO)NC(=O)c1cnc2ccccc2c1Cl | >90 | > 100 µM | 59.6%
